In ChEMBL document CHEMBL1921707 (J Med Chem, 2011):

Tests used:
Format in all cases: cell-based
Histamine H4 receptor [1] = target: Histamine H4 receptor (Homo sapiens, UniProt Q9H3N8); test: Displacement of [3H]histamine from human H4 receptor expressed in HEK293 cells after 1 to 1.5 hrs by scintillation counting
Histamine H3 receptor = Histamine H3 receptor (Homo sapiens, UniProt Q9Y5N1); test: Displacement of [3H]histamine from human H3 receptor expressed in HEK293 cells after 1 to 1.5 hrs by scintillation counting
Sequence of Histamine H3 receptor (Q9Y5N1 whole entry): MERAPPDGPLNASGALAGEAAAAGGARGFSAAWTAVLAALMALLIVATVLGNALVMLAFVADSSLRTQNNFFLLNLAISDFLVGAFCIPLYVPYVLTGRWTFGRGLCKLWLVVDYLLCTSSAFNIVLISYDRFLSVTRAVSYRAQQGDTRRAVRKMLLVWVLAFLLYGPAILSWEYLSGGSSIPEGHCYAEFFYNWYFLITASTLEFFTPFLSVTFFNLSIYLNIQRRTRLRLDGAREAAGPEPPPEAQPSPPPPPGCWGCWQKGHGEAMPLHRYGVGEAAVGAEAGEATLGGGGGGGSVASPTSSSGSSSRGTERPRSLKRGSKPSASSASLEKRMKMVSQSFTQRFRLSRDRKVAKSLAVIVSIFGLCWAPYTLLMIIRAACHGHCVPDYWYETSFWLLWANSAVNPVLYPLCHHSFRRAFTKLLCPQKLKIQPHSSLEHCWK

Histamine H4 receptor [2] = target: Histamine H4 receptor (Homo sapiens, UniProt Q9H3N8, N147Y); test: Displacement of [3H]histamine from human H4 receptor N4.57Y mutant expressed in HEK293 cells after 1 to 1.5 hrs by scintillation counting
Sequence of Histamine H4 receptor (Homo sapiens, UniProt Q9H3N8, N147Y) (Q9H3N8 whole entry N147Y): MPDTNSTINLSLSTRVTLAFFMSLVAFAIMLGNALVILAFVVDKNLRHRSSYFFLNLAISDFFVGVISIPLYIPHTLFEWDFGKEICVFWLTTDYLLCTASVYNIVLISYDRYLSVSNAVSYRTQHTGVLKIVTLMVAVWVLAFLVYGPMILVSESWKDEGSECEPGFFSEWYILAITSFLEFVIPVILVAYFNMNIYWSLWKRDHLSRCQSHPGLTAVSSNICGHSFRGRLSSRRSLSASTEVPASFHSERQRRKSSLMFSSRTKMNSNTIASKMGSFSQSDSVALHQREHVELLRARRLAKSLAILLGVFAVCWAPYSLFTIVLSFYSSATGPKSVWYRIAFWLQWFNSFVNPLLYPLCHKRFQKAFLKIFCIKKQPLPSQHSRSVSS

Histamine H4 receptor [3] = target: Histamine H4 receptor (Homo sapiens, UniProt Q9H3N8, V102A); test: Displacement of [3H]histamine from human H4 receptor V3.40A mutant expressed in HEK293 cells after 1 to 1.5 hrs by scintillation counting
Sequence of Histamine H4 receptor (Homo sapiens, UniProt Q9H3N8, V102A) (Q9H3N8 whole entry V102A): as the sequence (Q9H3N8 whole entry N147Y) above, with V102A, Y147N counted along it

Histamine H4 receptor [4] = target: Histamine H4 receptor (Homo sapiens, UniProt Q9H3N8, Q347L); test: Displacement of [3H]histamine from human H4 receptor Q7.42L mutant expressed in HEK293 cells after 1 to 1.5 hrs by scintillation counting
Sequence of Histamine H4 receptor (Homo sapiens, UniProt Q9H3N8, Q347L) (Q9H3N8 whole entry Q347L): as the sequence (Q9H3N8 whole entry N147Y) above, with Y147N, Q347L counted along it

Histamine H4 receptor [5] = target: Histamine H4 receptor (Homo sapiens, UniProt Q9H3N8, E182Q); test: Displacement of [3H]JNJ7777120 from human H4 receptor E5.46Q mutant expressed in HEK293 cells after 1 to 1.5 hrs by scintillation counting
Sequence of Histamine H4 receptor (Homo sapiens, UniProt Q9H3N8, E182Q) (Q9H3N8 whole entry E182Q): as the sequence (Q9H3N8 whole entry N147Y) above, with Y147N, E182Q counted along it
Outline: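 HEK293T cells transiently transfected (PEI method) with human H4R E5.46Q cDNA, membranes harvested 2 days later. Crude membranes in 50 mM Tris-HCl pH 7.4 with ~10 nM [3H]JNJ-7777120 and compound at 1 pM to 0.1 mM, room temperature, shaking. Separation by filtration on PEI-presoaked GF/C, ice-cold Tris washes. pKi as mean ± SEM of at least three experiments run in triplicate.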

Histamine H4 receptor [6] = target: Histamine H4 receptor (Homo sapiens, UniProt Q9H3N8, T323M); test: Displacement of [3H]histamine from human H4 receptor T6.55M mutant expressed in HEK293 cells after 1 to 1.5 hrs by scintillation counting
Sequence of Histamine H4 receptor (Homo sapiens, UniProt Q9H3N8, T323M) (Q9H3N8 whole entry T323M): as the sequence (Q9H3N8 whole entry N147Y) above, with Y147N, T323M counted along it

Histamine H4 receptor [7] = target: Histamine H4 receptor (Homo sapiens, UniProt Q9H3N8, T178A); test: Displacement of [3H]histamine from human H4 receptor T5.42A mutant expressed in HEK293 cells after 1 to 1.5 hrs by scintillation counting
Sequence of Histamine H4 receptor (Homo sapiens, UniProt Q9H3N8, T178A) (Q9H3N8 whole entry T178A): as the sequence (Q9H3N8 whole entry N147Y) above, with Y147N, T178A counted along it

| Ki (Histamine H4 receptor [1]) | Ki (Histamine H3 receptor) | Compound | further results |
| --- | --- | --- | --- |
| 47.9 nM | 1.05 nM | Clc1ccc(CN=C(NC2CCCCC2)SCCCc2cnc[nH]2)cc1 | Ki (Histamine H4 receptor [2]): 316 nM; Ki (Histamine H4 receptor [3]): 63.1 nM; Ki (Histamine H4 receptor [4]): 12.6 nM; Ki (Histamine H4 receptor [5]): 158 nM; Ki (Histamine H4 receptor [6]): 12.6 nM; Ki (Histamine H4 receptor [7]): 12.6 nM |
| 75.9 nM | 9.77 nM | c1ccc(CN/C(=N/C2CCCCC2)SCCCc2c[nH]cn2)cc1 | – |
| 148 nM | 1.02 nM | Clc1ccc(C/N=C(/NC2CCCCC2)SCCCc2c[nH]cn2)cc1Cl | – |
| 126 nM | 1.62 nM | N#Cc1ccc(C/N=C(/NC2CCCCC2)SCCCc2c[nH]cn2)cc1 | – |
| 229 nM | 17 nM | Clc1ccc(C/N=C(/NCc2ccccc2)SCCCc2c[nH]cn2)cc1 | – |
| 89.1 nM | 4.9 nM | CCCCN/C(=N/Cc1ccc(Cl)cc1)SCCCc1c[nH]cn1 | – |
| 135 nM | 1.15 nM | O=[N+]([O-])c1ccc(C/N=C(/NC2CCCCC2)SCCCc2c[nH]cn2)cc1 | – |

Second part, the molecule before the results:

| Compound | Ki (Histamine H4 receptor [1]) | Ki (Histamine H3 receptor) | further results |
| --- | --- | --- | --- |
| Clc1ccc(C/N=C(/NCc2ccccc2)SCCCc2c[nH]cn2)cc1Cl | 380 nM | 32.4 nM | – |
| c1nc(CCCS/C(=N\C2CCCC2)NC2CCCCC2)c[nH]1 | 31.6 nM | 18.6 nM | – |
| CC(C)(C)N/C(=N/C1CCCC1)SCCCc1c[nH]cn1 | 29.5 nM | 67.6 nM | – |
| c1ccc(CN/C(=N/C2CCCC2)SCCCc2c[nH]cn2)cc1 | 42.7 nM | 42.7 nM | – |
| CCCCN/C(=N/C1CCCC1)SCCCc1c[nH]cn1 | 16.2 nM | 46.8 nM | – |
| CCCCN/C(=N/Cc1ccc(Cl)c(Cl)c1)SCCCc1c[nH]cn1 | 89.1 nM | 4.68 nM | – |
| NC(=NCc1ccc(Cl)cc1)SCCCc1cnc[nH]1 [CLOBENPROPIT] | – | – | Ki (Histamine H4 receptor [2]): 15.8 nM; Ki (Histamine H4 receptor [3]): 10 nM; Ki (Histamine H4 receptor [4]): 1 nM; Ki (Histamine H4 receptor [5]): 50.1 nM; Ki (Histamine H4 receptor [6]): 1.58 nM; Ki (Histamine H4 receptor [7]): 2.51 nM |
